Activity calls are given as the source filed them. The rule behind the calls is not given here.
Legend:
[1] = biological target: NACHT, LRR and PYD domains-containing protein 3 (Mus musculus) (UniProt Q8R4B8); assay: Inhibition of NLRP3 inflammasome activation in LPS-treated mouse BMDM cells assessed as inhibition of Bz-ATP-stimulated IL-1beta release at 1 uM incubated for 30 mins followed by Bz-ATP stimulation for 30 mins by ELISA method; format: cell-based; details: time 60.0 min
Summary of the method: (§1)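 Mouse BMDMs, C57BL/6 bone marrow cells differentiated 7 days with M-CSF 10 ng/mL, seeded 5 × 10^5/well. Primed with LPS 1 µg/mL for 2 h, then compound 1 µM in serum-free medium for 30 min, then Bz-ATP 100 µM for 30 min. Supernatant IL-1β by ELISA in pg/mL and as percent inhibition. Mean ± SEM of three independent experiments in triplicate.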

[2] = biological target: NACHT, LRR and PYD domains-containing protein 3 (Mus musculus) (UniProt Q8R4B8); assay: Inhibition of NLRP3 inflammasome activation in LPS-treated mouse BMDM cells assessed as Bz-ATP-stimulated IL-1beta level at 1 uM incubated for 30 mins followed by Bz-ATP stimulation for 30 mins by ELISA method; format: cell-based; details: time 60.0 min; summary of the method: as §1
[3] = biological target: NACHT, LRR and PYD domains-containing protein 3 (Mus musculus) (UniProt Q8R4B8); assay: Inhibition of NLRP3 inflammasome activation in LPS-treated mouse BMDM cells assessed as inhibition of Bz-ATP-stimulated IL-1beta release at 1 uM incubated for 30 mins followed by Bz-ATP stimulation for 30 mins by ELISA method relative to control; format: cell-based; details: time 60.0 min; summary of the method: as §1
[4] = Metabolic stability in human liver microsomes assessed as intrinsic clearance measured per mg protein at 1 uM measured upto 60 mins by LC-MS/MS analysis; format: ADME, Microsome; details: read-out: CLH
Summary of the method: (§2)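 Pooled human or CD-1 male mouse liver microsomes at 0.5 mg/mL with test compound 1 µM in 50 mM phosphate pH 7.4 and 3 mM MgCl2, preincubated 10 min at 37 °C. Percent parent remaining vs 0 min measured by LC-MS/MS. Cli = k/microsomal conc. × 1000; mean ± SD, n = 2.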

[5] = Metabolic stability in mouse liver microsomes assessed as intrinsic clearance measured per mg protein at 1 uM measured upto 60 mins by LC-MS/MS analysis; format: ADME, Microsome; details: read-out: CLH; summary of the method: as §2
[6] = Metabolic stability in human liver microsomes assessed as half life measured per mg protein at 1 uM measured upto 60 mins by LC-MS/MS analysis; format: ADME, Microsome; summary of the method: as §2
[7] = Metabolic stability in mouse liver microsomes assessed as half life measured per mg protein at 1 uM measured upto 60 mins by LC-MS/MS analysis; format: ADME, Microsome; summary of the method: as §2

Chain of NACHT, LRR and PYD domains-containing protein 3 (Mus musculus) (Q8R4B8 whole entry, the tested form may be a part): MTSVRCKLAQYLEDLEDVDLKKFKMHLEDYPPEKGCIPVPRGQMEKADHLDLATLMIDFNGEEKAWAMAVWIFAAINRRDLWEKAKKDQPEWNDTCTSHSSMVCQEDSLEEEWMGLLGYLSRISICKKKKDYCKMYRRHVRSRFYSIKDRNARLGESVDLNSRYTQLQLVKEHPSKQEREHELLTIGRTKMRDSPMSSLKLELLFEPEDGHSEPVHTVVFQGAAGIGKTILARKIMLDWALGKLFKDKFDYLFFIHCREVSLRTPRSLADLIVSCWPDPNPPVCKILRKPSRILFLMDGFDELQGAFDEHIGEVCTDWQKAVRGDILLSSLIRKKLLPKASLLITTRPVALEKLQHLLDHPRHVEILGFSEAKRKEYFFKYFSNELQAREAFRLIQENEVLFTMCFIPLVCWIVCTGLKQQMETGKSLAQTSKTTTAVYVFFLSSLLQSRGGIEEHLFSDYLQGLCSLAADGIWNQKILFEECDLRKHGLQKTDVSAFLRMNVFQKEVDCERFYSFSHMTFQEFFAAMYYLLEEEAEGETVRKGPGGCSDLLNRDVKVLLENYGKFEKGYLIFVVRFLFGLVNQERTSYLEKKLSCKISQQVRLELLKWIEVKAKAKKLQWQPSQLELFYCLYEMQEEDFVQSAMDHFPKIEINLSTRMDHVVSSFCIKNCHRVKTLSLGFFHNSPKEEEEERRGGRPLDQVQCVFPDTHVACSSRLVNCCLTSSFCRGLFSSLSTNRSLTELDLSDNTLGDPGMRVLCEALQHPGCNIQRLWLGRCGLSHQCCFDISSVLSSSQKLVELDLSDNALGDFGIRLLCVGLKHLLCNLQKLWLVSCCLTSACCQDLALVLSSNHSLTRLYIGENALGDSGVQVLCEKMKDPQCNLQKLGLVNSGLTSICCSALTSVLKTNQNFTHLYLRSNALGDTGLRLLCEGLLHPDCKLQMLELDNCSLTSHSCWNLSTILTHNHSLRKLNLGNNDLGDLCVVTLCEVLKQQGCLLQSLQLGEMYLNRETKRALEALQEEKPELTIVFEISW

## O=C(CNS(=O)(=O)c1ccc([N+](=O)[O-])cc1)Nc1c2c(cc3c1CCC3)CCC2
[1]
  inhibition: inactive
[2]
  Activity: 344 pg/mL

## C[C@H](NS(=O)(=O)c1ccc([N+](=O)[O-])cc1)C(=O)Nc1c2c(cc3c1CCC3)CCC2
[1]
  inhibition: inactive
[2]
  Activity: 349 pg/mL

## Nc1ccc(S(=O)(=O)N2CCCC[C@H]2C(=O)Nc2c3c(cc4c2CCC4)CCC3)cc1
[3]
  inhibition: 25.4%
[2]
  Activity: 211 pg/mL

## CC(C)[C@H](NS(=O)(=O)c1ccc(N)cc1)C(=O)Nc1c2c(cc3c1CCC3)CCC2
[3]
  inhibition: 50.2%

## O=C(CCNS(=O)(=O)c1ccc([N+](=O)[O-])cc1)Nc1c2c(cc3c1CCC3)CCC2
[3]
  inhibition: 36.5%
[2]
  Activity: 180 pg/mL

## O=C(Nc1c2c(cc3c1CCC3)CCC2)[C@@H]1CCCCN1S(=O)(=O)c1ccc([N+](=O)[O-])cc1
[3]
  inhibition: 52.4%
[2]
  Activity: 135 pg/mL

## O=C(Nc1c2c(cc3c1CCC3)CCC2)[C@H](CNS(=O)(=O)c1ccc([N+](=O)[O-])cc1)c1ccccc1
[3]
  inhibition: 44.8%
[2]
  Activity: 156 pg/mL

## NCCCC[C@H](NS(=O)(=O)c1ccc([N+](=O)[O-])cc1)C(=O)Nc1c2c(cc3c1CCC3)CCC2
[3]
  inhibition: 47.5%
[2]
  Activity: 149 pg/mL

## CC(C)C[C@H](NS(=O)(=O)c1ccc(N)cc1)C(=O)Nc1c2c(cc3c1CCC3)CCC2
[3]
  inhibition: 31.5%
[2]
  Activity: 194 pg/mL

## Nc1ccc(S(=O)(=O)N[C@H](C(=O)Nc2c3c(cc4c2CCC4)CCC3)c2ccccc2)cc1
[3]
  inhibition: 16.1%
[2]
  Activity: 237 pg/mL

## CC(C)C[C@H](NS(=O)(=O)c1ccc([N+](=O)[O-])cc1)C(=O)Nc1c2c(cc3c1CCC3)CCC2
[3]
  inhibition: 53.9%
[2]
  Activity: 131 pg/mL

## CC(C)[C@@H](NS(=O)(=O)c1ccc(N)cc1)C(=O)Nc1c2c(cc3c1CCC3)CCC2
[3]
  inhibition: 25.1%

## O=C(Nc1c2c(cc3c1CCC3)CCC2)[C@@H](Cc1ccccc1)NS(=O)(=O)c1ccc([N+](=O)[O-])cc1
[3]
  inhibition: 49.5%
[2]
  Activity: 143 pg/mL

## Nc1ccc(S(=O)(=O)NCC(=O)Nc2c3c(cc4c2CCC4)CCC3)cc1
[1]
  inhibition: inactive
[2]
  Activity: 348 pg/mL

## Nc1ccc(S(=O)(=O)N[C@@H](Cc2ccccc2)C(=O)Nc2c3c(cc4c2CCC4)CCC3)cc1
[3]
  inhibition: 38%
[2]
  Activity: 175 pg/mL

## Nc1ccc(S(=O)(=O)N2CCC[C@H]2C(=O)Nc2c3c(cc4c2CCC4)CCC3)cc1
[3]
  inhibition: 41.6%
[2]
  Activity: 165 pg/mL

## CCOc1ccc2ccc(=O)oc2c1
[4]
  microsomal CLint at 1 µM: 168 µL/min/mg
[5]
  microsomal CLint at 1 µM: 422 µL/min/mg
[6]
  half-life at 1 µM: 8.3 min
[7]
  half-life at 1 µM: 3.3 min

## Nc1ccc(S(=O)(=O)NCCC(=O)Nc2c3c(cc4c2CCC4)CCC3)cc1
[3]
  inhibition: 22.3%
[2]
  Activity: 220 pg/mL

## Nc1ccc(S(=O)(=O)N[C@H](Cc2ccccc2)C(=O)Nc2c3c(cc4c2CCC4)CCC3)cc1
[3]
  inhibition: 46.4%
[2]
  Activity: 152 pg/mL

## NCCCC[C@H](NS(=O)(=O)c1ccc(N)cc1)C(=O)Nc1c2c(cc3c1CCC3)CCC2
[3]
  inhibition: 28.4%
[2]
  Activity: 203 pg/mL

## O=C(Nc1c2c(cc3c1CCC3)CCC2)[C@@H]1CCCN1S(=O)(=O)c1ccc([N+](=O)[O-])cc1
[3]
  inhibition: 25.7%
[2]
  Activity: 210 pg/mL

## O=C(Nc1c2c(cc3c1CCC3)CCC2)[C@H](Cc1ccc(O)cc1)NS(=O)(=O)c1ccc([N+](=O)[O-])cc1
[3]
  inhibition: 34.7%

## C[C@H](NS(=O)(=O)c1ccc(N)cc1)C(=O)Nc1c2c(cc3c1CCC3)CCC2
[3]
  inhibition: 17.3%

## O=C(Nc1c2c(cc3c1CCC3)CCC2)[C@@H]1Cc2ccccc2CN1S(=O)(=O)c1ccc([N+](=O)[O-])cc1
[3]
  inhibition: 53.7%
[2]
  Activity: 131 pg/mL

## O=C(Nc1c2c(cc3c1CCC3)CCC2)[C@H](Cc1ccccc1)NS(=O)(=O)c1ccc([N+](=O)[O-])cc1
[3]
  inhibition: 19.8%
[2]
  Activity: 227 pg/mL

## CC(C)NCC(O)COc1cccc2ccccc12 (stereo not given) [PROPRANOLOL]
[6]
  half-life at 1 µM: 47 min
[7]
  half-life at 1 µM: 7.3 min

Source: ChEMBL document CHEMBL5380838, “Novel Aryl Sulfonamide Derivatives as NLRP3 Inflammasome Inhibitors for the Potential Treatment of Cancer” (J Med Chem, 2023)
